# Test results reported in ChEMBL document CHEMBL4033793, “Potent and Selective Inhibitors of Human Sirtuin 5” (J Med Chem, 2018).
# Starred links: 1 amine or outer side, 2 acyl side, 3 side chain; linkers in the order of their positions; H or OH if unused. Residues, ends and D or L forms follow the SMILES beside them. *: point of attachment. X2 = O=C(CCCC[C@@H]1SC[C@@H]2NC(=O)N[C@@H]21)NCCCOCCOCCOCCCN*; X51 = O=C(O)[C@@H](CC(=O)*)SCc1ccc([N+](=O)[O-])cc1; X46 = CC(C)(C)c1ccc(CS[C@@H](CC(=O)*)C(=O)O)cc1; X49 = O=C(O)[C@H](CC(=O)*)SCc1cccc(C(F)(F)F)c1; X56 = Cc1cc(C)c(CS[C@H](CC(=O)*)C(=O)O)c(C)c1; X55 = O=C(O)[C@@H](CC(=O)*)Sc1ccc(Cl)cc1Cl; X58 = O=C(O)[C@@H](CC(=O)*)Sc1cccc(Cl)c1Cl; X50 = O=C(O)[C@H](CC(=O)*)Sc1cc(Cl)ccc1Cl; X59 = O=C(O)[C@@H](CC(=O)*)SCc1ccc(Cl)cc1; X57 = O=C(O)[C@@H](CC(=O)*)Sc1ccc(Cl)cc1; X47 = O=C(O)[C@@H](CC(=O)*)SCc1ccccc1Cl; X48 = O=C(O)[C@@H](CC(=O)*)SCCCc1ccccc1; X53 = O=C(O)[C@H](CC(=O)*)Sc1ccccc1Cl; X54 = O=C(O)[C@H](CC(=O)*)SCCc1ccccc1; X9 = O=C(O)C(CC(=O)*)Sc1ccc2ccccc2c1; Suc = O=C(CCC(=O)[*:2])[*:1]; Bz = O=C(c1ccccc1)*
# Biological target: T1, NAD-dependent protein deacylase sirtuin-5, mitochondrial (Homo sapiens, UniProt Q9NXA8)
# Assay: Competitive inhibition of human recombinant N-terminal Strep2-tagged SIRT5 expressed in Escherichia coli BL21 (DE3) using Abz-GVLK(glutaryl)AY(NO2)GV-NH2 as substrate in presence of NAD+ by fluorescence assay
# How it was run: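 Continuous trypsin-coupled fluorescence assay at 37°C: 10 nM SIRT5, 500 µM NAD+, 500 nM trypsin, 5% DMSO, 0.025-5 µM substrate, 0.01-20 µM inhibitor. Buffer: 20 mM Tris, 150 mM NaCl, 5 mM MgCl2, pH 7.8. Excitation 320 nm, emission 420 nm. Measured in duplicate; IC50 determined at 0.03 µM substrate by log(inhibitor) vs normalized response fit.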
# T1 sequence (Q9NXA8 whole entry): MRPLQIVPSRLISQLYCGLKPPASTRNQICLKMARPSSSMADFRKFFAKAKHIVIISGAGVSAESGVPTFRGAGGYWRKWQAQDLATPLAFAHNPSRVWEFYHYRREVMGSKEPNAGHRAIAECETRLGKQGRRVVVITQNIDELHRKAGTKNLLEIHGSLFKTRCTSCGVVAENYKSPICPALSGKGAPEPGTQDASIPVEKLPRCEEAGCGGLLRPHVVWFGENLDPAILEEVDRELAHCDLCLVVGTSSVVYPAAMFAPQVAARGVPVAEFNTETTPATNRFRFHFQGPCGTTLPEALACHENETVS
row,Ki [nM],Compound
1,83.2,CC(C)C[C@H](NC(=O)[C@@H](NC(=O)CNC(=O)CCC(=O)NCCCOCCOCCOCCCNC(=O)CCCC[C@@H]1SC[C@@H]2NC(=O)N[C@@H]21)C(C)C)C(=O)N[C@@H](CCCCNC(=O)CC(Sc1ccc2ccccc2c1)C(=O)O)C(=O)N[C@@H](CCC(=O)O)C(=O)N[C@@H](Cc1ccc(O)cc1)C(=O)NCC(=O)N[C@H](C(N)=O)C(C)C (stereo not given in full) ({X2-Suc}-GVLK(X9)EYGV-NH2)

# Biological target: T1, NAD-dependent protein deacylase sirtuin-5, mitochondrial
# Assay: Inhibition of human recombinant N-terminal Strep2-tagged SIRT5 expressed in Escherichia coli BL21 (DE3) using Abz-GVLK(glutaryl)AY(NO2)GV-NH2 as substrate in presence of NAD+ by fluorescence assay
row,Compound,IC50 [nM]
1,CC(C)C[C@H](NC(=O)[C@@H](NC(=O)CNC(=O)c1ccccc1)C(C)C)C(=O)N[C@@H](CCCCNC(=O)C[C@@H](SCCCc1ccccc1)C(=O)O)C(=O)N[C@@H](CCC(=O)O)C(=O)N[C@@H](Cc1ccc(O)cc1)C(=O)NCC(=O)N[C@H](C(N)=O)C(C)C (Bz-GVLK(X48)EYGV-NH2),2060
2,CC(C)C[C@H](NC(=O)[C@@H](NC(=O)CNC(=O)c1ccccc1)C(C)C)C(=O)N[C@@H](CCCCNC(=O)C[C@@H](SCc1ccc([N+](=O)[O-])cc1)C(=O)O)C(=O)N[C@@H](CCC(=O)O)C(=O)N[C@@H](Cc1ccc(O)cc1)C(=O)NCC(=O)N[C@H](C(N)=O)C(C)C (Bz-GVLK(X51)EYGV-NH2),4030
3,CC(C)C[C@H](NC(=O)[C@@H](NC(=O)CNC(=O)c1ccccc1)C(C)C)C(=O)N[C@@H](CCCCNC(=O)C[C@H](SCCc1ccccc1)C(=O)O)C(=O)N[C@@H](CCC(=O)O)C(=O)N[C@@H](Cc1ccc(O)cc1)C(=O)NCC(=O)N[C@H](C(N)=O)C(C)C (Bz-GVLK(X54)EYGV-NH2),2740
4,CC(C)C[C@H](NC(=O)[C@@H](NC(=O)CNC(=O)c1ccccc1)C(C)C)C(=O)N[C@@H](CCCCNC(=O)C[C@@H](Sc1ccc(Cl)cc1Cl)C(=O)O)C(=O)N[C@@H](CCC(=O)O)C(=O)N[C@@H](Cc1ccc(O)cc1)C(=O)NCC(=O)N[C@H](C(N)=O)C(C)C (Bz-GVLK(X55)EYGV-NH2),2010
5,CC(C)C[C@H](NC(=O)[C@@H](NC(=O)CNC(=O)c1ccccc1)C(C)C)C(=O)N[C@@H](CCCCNC(=O)C[C@@H](Sc1ccc(Cl)cc1)C(=O)O)C(=O)N[C@@H](CCC(=O)O)C(=O)N[C@@H](Cc1ccc(O)cc1)C(=O)NCC(=O)N[C@H](C(N)=O)C(C)C (Bz-GVLK(X57)EYGV-NH2),1610
6,CC(C)C[C@H](NC(=O)[C@@H](NC(=O)CNC(=O)c1ccccc1)C(C)C)C(=O)N[C@@H](CCCCNC(=O)C[C@@H](Sc1cccc(Cl)c1Cl)C(=O)O)C(=O)N[C@@H](CCC(=O)O)C(=O)N[C@@H](Cc1ccc(O)cc1)C(=O)NCC(=O)N[C@H](C(N)=O)C(C)C (Bz-GVLK(X58)EYGV-NH2),3390

# Stronger by IC50, values ahead:
row,IC50 [nM],Compound
1,1120,CC(C)C[C@H](NC(=O)[C@@H](NC(=O)CNC(=O)c1ccccc1)C(C)C)C(=O)N[C@@H](CCCCNC(=O)C[C@H](SCc1cccc(C(F)(F)F)c1)C(=O)O)C(=O)N[C@@H](CCC(=O)O)C(=O)N[C@@H](Cc1ccc(O)cc1)C(=O)NCC(=O)N[C@H](C(N)=O)C(C)C (Bz-GVLK(X49)EYGV-NH2)
2,1020,CC(C)C[C@H](NC(=O)[C@@H](NC(=O)CNC(=O)c1ccccc1)C(C)C)C(=O)N[C@@H](CCCCNC(=O)C[C@@H](SCc1ccc(Cl)cc1)C(=O)O)C(=O)N[C@@H](CCC(=O)O)C(=O)N[C@@H](Cc1ccc(O)cc1)C(=O)NCC(=O)N[C@H](C(N)=O)C(C)C (Bz-GVLK(X59)EYGV-NH2)
3,857,CC(C)C[C@H](NC(=O)[C@@H](NC(=O)CNC(=O)c1ccccc1)C(C)C)C(=O)N[C@@H](CCCCNC(=O)C[C@H](Sc1ccccc1Cl)C(=O)O)C(=O)N[C@@H](CCC(=O)O)C(=O)N[C@@H](Cc1ccc(O)cc1)C(=O)NCC(=O)N[C@H](C(N)=O)C(C)C (Bz-GVLK(X53)EYGV-NH2)
4,793,CC(C)C[C@H](NC(=O)[C@@H](NC(=O)CNC(=O)c1ccccc1)C(C)C)C(=O)N[C@@H](CCCCNC(=O)C[C@H](SCc1ccc(C(C)(C)C)cc1)C(=O)O)C(=O)N[C@@H](CCC(=O)O)C(=O)N[C@@H](Cc1ccc(O)cc1)C(=O)NCC(=O)N[C@H](C(N)=O)C(C)C (Bz-GVLK(X46)EYGV-NH2)
5,631,Cc1cc(C)c(CS[C@H](CC(=O)NCCCC[C@H](NC(=O)[C@H](CC(C)C)NC(=O)[C@@H](NC(=O)CNC(=O)c2ccccc2)C(C)C)C(=O)N[C@@H](CCC(=O)O)C(=O)N[C@@H](Cc2ccc(O)cc2)C(=O)NCC(=O)N[C@H](C(N)=O)C(C)C)C(=O)O)c(C)c1 (Bz-GVLK(X56)EYGV-NH2)
6,352,CC(C)C[C@H](NC(=O)[C@@H](NC(=O)CNC(=O)c1ccccc1)C(C)C)C(=O)N[C@@H](CCCCNC(=O)C[C@@H](SCc1ccccc1Cl)C(=O)O)C(=O)N[C@@H](CCC(=O)O)C(=O)N[C@@H](Cc1ccc(O)cc1)C(=O)NCC(=O)N[C@H](C(N)=O)C(C)C (Bz-GVLK(X47)EYGV-NH2)
7,295,CC(C)C[C@H](NC(=O)[C@@H](NC(=O)CNC(=O)c1ccccc1)C(C)C)C(=O)N[C@@H](CCCCNC(=O)C[C@H](Sc1cc(Cl)ccc1Cl)C(=O)O)C(=O)N[C@@H](CCC(=O)O)C(=O)N[C@@H](Cc1ccc(O)cc1)C(=O)NCC(=O)N[C@H](C(N)=O)C(C)C (Bz-GVLK(X50)EYGV-NH2)
8,91.1,CC(C)C[C@H](NC(=O)[C@@H](NC(=O)CNC(=O)CCC(=O)NCCCOCCOCCOCCCNC(=O)CCCC[C@@H]1SC[C@@H]2NC(=O)N[C@@H]21)C(C)C)C(=O)N[C@@H](CCCCNC(=O)CC(Sc1ccc2ccccc2c1)C(=O)O)C(=O)N[C@@H](CCC(=O)O)C(=O)N[C@@H](Cc1ccc(O)cc1)C(=O)NCC(=O)N[C@H](C(N)=O)C(C)C (stereo not given in full) ({X2-Suc}-GVLK(X9)EYGV-NH2)
